This passage reports folding enthalpy and Tm results from the array DNA melting data of Ke et al. (doi:10.1101/2024.01.08.574731).

Series [1] in a line: folding enthalpy; higher = less favourable; fluorescence melt of hairpins on a sequencing array, two-state fit. The following applies: sodium 0.088 M. In a few lines: (§1)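 Melting temperature and folding enthalpy were obtained by bootstrapped two-state fitting. Fits used Cy3 fluorescence of library hairpins with annealed Cy3 and quencher oligos on a sequenced MiSeq flow cell, imaged in 50 mM Na-HEPES pH 8.0, 25 mM NaCl in 2.5 °C steps up to 60 °C and normalised to pre-quench Cy3 and control constructs. Four replicates were combined by inverse-variance weighting, and fitted temperatures were raised by 9.35 °C to match UV melts.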

Series [2] can be described thus: melting temperature; fluorescence melt of hairpins on a sequencing array, two-state fit, raised by 9.35 °C to match UV melts. The following applies: sodium 0.088 M. A digest of the protocol:
as §1

Turning to GCAGTCGAAAGACAATGC ((((((....)))..))), in series [1], the folding enthalpy was -20.1 kcal/mol. For the same sequence, in series [2], the Tm was 44.4 °C.
For GATGGCGCGAAAGCGATC (((..(((....)))))), in that order: -11 kcal/mol and 31.6 °C.
For CGTTCGGAAACGAAGACG ((((((....)))..))), in that order: -26.2 kcal/mol and 34.9 °C.
On to GCGTCCCGACGC ((((....)))), for which the folding enthalpy in series [1] was -23.3 kcal/mol. Further, the Tm in series [2] came out at 61 °C.
Take GATCTATAGTTAGATC ((((((....)))))): the folding enthalpy in series [1] was -27.1 kcal/mol. Besides, the Tm in series [2] came to 39.4 °C.
On the same counts, the results for GCTTAGCGAAAGCCGAGC (((..((....))..))) are -15.8 kcal/mol and 42 °C.
For GTGCGTGGAAACGCGCAC (((((.(....).))))), in that order: -23.7 kcal/mol and 65.6 °C.
GGGTACGGAAACGTGTCC ((..(((....)))..)): the folding enthalpy in series [1] was -24.8 kcal/mol. The Tm in series [2] amounted to 40.6 °C.
GCCGTTGGAAACAGCGGC ((((.((....)).)))): in series [1], the folding enthalpy was -39.8 kcal/mol. The Tm in series [2] is 60.3 °C.
For GATCCTTGAAGGATC ((((((...)))))), in that order: -38.8 kcal/mol and 51.2 °C.
For GCTCAACGAAAGTTAGC (((.(((....)))))), in that order: -22.2 kcal/mol and 41.1 °C.
On the same counts, the results for GCATGCGAAAGCACCTGC ((((((....)))..))) are -10.9 kcal/mol and 33 °C.
Turning to GATCAACCCTTTGATC ((((((....)))))), in series [1], the folding enthalpy was -39.2 kcal/mol. Also, in series [2], the Tm amounted to 46.1 °C.
On the same counts, the results for GATCAAGGTCTTGATC ((((((....)))))) are -37.5 kcal/mol and 48.6 °C.
Consider GCCTGGGGAAACTCAGGC (((((.(....).))))), for which the folding enthalpy in series [1] is -36 kcal/mol. Further, the Tm in series [2] is 58.4 °C.
On the same counts, the results for GGAGTTGGAAACAACTTC (.(((((....))))).) are -31.1 kcal/mol and 47.5 °C.
As for GCGGAGTCCGC ((((...)))), the folding enthalpy in series [1] was -25.6 kcal/mol. The Tm in series [2] stood at 52.4 °C.
For GATCATTGGGATGATC ((((((....)))))), in that order: -38.8 kcal/mol and 49.5 °C.
Regarding GCTTACGAAAGTAAAAGC ((((((....)))..))), the folding enthalpy in series [1] is -27.5 kcal/mol. Besides, the Tm in series [2] was found to be 41.7 °C.
On to GCGTTTGCACGC ((((....)))), for which the folding enthalpy in series [1] was -19.1 kcal/mol. Besides, the Tm in series [2] is 54.3 °C.
In the case of GGCGTTGGAAACAATGCC (((.(((....))).))), in series [1], the folding enthalpy was -53.7 kcal/mol. The Tm in series [2] turned out to be 56.5 °C.
For GTGGTCGAAAGACCCAC ((((((....))).))), in that order: -13.2 kcal/mol and 51.1 °C.
For GATCGAGACTCGATC ((((((...)))))), in that order: -37.1 kcal/mol and 52.9 °C.
On the same counts, the results for GATCGATACATCGATC ((((((....)))))) are -46.2 kcal/mol and 55.9 °C.
With GGGTTTGCGAAAGCACCC (((..(((....)))))), in series [1], the folding enthalpy is -18.9 kcal/mol. Also, in series [2], the Tm turned out to be 47.3 °C.
In the case of GTCTGCGAAAGCAAGGAC ((((((....)))..))), in series [1], the folding enthalpy was -17.5 kcal/mol. In addition, the Tm in series [2] turned out to be 43.2 °C.
For GATCACCTGTGTGATC ((((((....)))))), in that order: -37.8 kcal/mol and 57 °C.
On the same counts, the results for GACTTCGGAAACGAAGTC (((((((....))))))) are -38.6 kcal/mol and 66.3 °C.
Take GATCCAATAATGGATC ((((((....)))))): the folding enthalpy in series [1] is -31.1 kcal/mol. For the same sequence, the Tm in series [2] was found to be 47.5 °C.
On the same counts, the results for GGTCCGGGAAACTGGGCC ((.((.(....).)).)) are -35.4 kcal/mol and 51.7 °C.
Turning to GATCGAAACATCGATC ((((((....)))))), in series [1], the folding enthalpy is -39.9 kcal/mol. Besides, in series [2], the Tm came to 50 °C.
On the same counts, the results for GATCATCAAATGATC ((((((...)))))) are -25.1 kcal/mol and 41.1 °C.
Regarding GCGTCAAACGC ((((...)))), in series [1], the folding enthalpy was -16.7 kcal/mol. The Tm in series [2] amounted to 50.8 °C.
On the same counts, the results for GCGAACCCTCGC ((((....)))) are -23.2 kcal/mol and 47 °C.
For GTATCCGAAAGGAGATAC ((((((....)))..))), in that order: -15.2 kcal/mol and 34.3 °C.
Turning to GATCTCCAGGGAGATC ((((((....)))))), the folding enthalpy in series [1] is -36.5 kcal/mol. Also, in series [2], the Tm was 55 °C.
Take GGCTAAGCGAAAGCTGCC (((..(((....)))))): the folding enthalpy in series [1] was -23.7 kcal/mol. Moreover, the Tm in series [2] is 54.6 °C.
On the same counts, the results for GATCCCACGAGGGATC ((((((....)))))) are -34.5 kcal/mol and 63.5 °C.
On the same counts, the results for GTCGTCGAAAGACCTGAC ((((((....)))..))) are -14.7 kcal/mol and 31.7 °C.
Consider GCCATGCGAAAGCGAGGC (((..((....))..))), for which the folding enthalpy in series [1] was -21.6 kcal/mol. In addition, in series [2], the Tm was 60 °C.
For GCACCCGGAAACGGATGC (((.(((....))).))), in that order: -25.5 kcal/mol and 51.6 °C.
Turning to GGCTTAGGAAACTAAGCC (((((((....))))))), the folding enthalpy in series [1] was -48.5 kcal/mol. Also, the Tm in series [2] worked out at 62.9 °C.
On the same counts, the results for GTACATCCGAAAGGATAC (((..(((....)))))) are -12.1 kcal/mol and 29.6 °C.
On the same counts, the results for CGTTCACGGAAACGTACG (((..(((....)))))) are -15.2 kcal/mol and 39 °C.
Take GATCGCGGAAACGCGACC (.(((((....))))).): in series [1], the folding enthalpy is -10.5 kcal/mol. Further, in series [2], the Tm was found to be 49.2 °C.
For GACAGAGGAAACTCTGCC (.(((((....))))).), in series [1], the folding enthalpy was -15.5 kcal/mol. Also, in series [2], the Tm was found to be 41.9 °C.
For GCCACCGAAAGGTCTGGC ((((((....)))..))), in that order: -19.4 kcal/mol and 47.4 °C.
On the same counts, the results for GACTCTGGAAACAGAATC ((.((((....)))).)) are -22.3 kcal/mol and 28.5 °C.
For GCGCTCCGAAAGGAACGC (((.(((....))).))), in that order: -46.8 kcal/mol and 65 °C.
Regarding GATCACCAGAGTGATC ((((((....)))))), the folding enthalpy in series [1] is -40 kcal/mol. Moreover, the Tm in series [2] turned out to be 57.2 °C.
As for GCCCTGCGAAAGCGGAGC ((.(.((....)).).)), in series [1], the folding enthalpy is -15.5 kcal/mol. Besides, the Tm in series [2] was determined as 51.5 °C.
On the same counts, the results for GATGCAGGAAACTGCGTC ((.((((....)))).)) are -44.7 kcal/mol and 52.5 °C.
For CTAGCGAAAGCTAG (((((....))))), in that order: -19 kcal/mol and 63.2 °C.
On the same counts, the results for GATCAAGCTCTTGATC ((((((....)))))) are -38.9 kcal/mol and 48.3 °C.
In the case of CGACGCGGAAACGCTCG (((.(((....)))))), the folding enthalpy in series [1] is -21.8 kcal/mol. The Tm in series [2] came to 49.3 °C.
On the same counts, the results for GTTTCCGAAAGGATAAAC ((((((....)))..))) are -15.8 kcal/mol and 29.7 °C.
On the same counts, the results for GCATAGCGAAAGCATTGC (((..((....))..))) are -18.4 kcal/mol and 50.7 °C.
In the case of GTCTGGAAACAGAC (((((....))))), the folding enthalpy in series [1] is -27.8 kcal/mol. The Tm in series [2] was 52.4 °C.
On the same counts, the results for GCGCTGCGAAAGCACTGC ((..(((....)))..)) are -16.8 kcal/mol and 41 °C.
On the same counts, the results for GATCGGATGACCGATC ((((((....)))))) are -29.8 kcal/mol and 55.8 °C.
On the same counts, the results for GATCCAGTCTTGGATC ((((((....)))))) are -43.5 kcal/mol and 53.5 °C.
For the sequence GTGTGCGAAAGCAACAC ((((((....))).))), in series [1], the folding enthalpy is -30.1 kcal/mol. Further, the Tm in series [2] stood at 61.3 °C.
For GATCGAGAATCGATC ((((((...)))))), in that order: -39.8 kcal/mol and 59.5 °C.
For GTGCTACCGAAAGGTCAC (((..(((....)))))), in that order: -15.5 kcal/mol and 37 °C.
On the same counts, the results for GGTCTGGGAAACTAGACC (((((.(....).))))) are -41.5 kcal/mol and 50.6 °C.
For GTCAGCCCGAAAGGGGAC (((..(((....)))))), in series [1], the folding enthalpy is -13.7 kcal/mol. Moreover, the Tm in series [2] was found to be 42.4 °C.
In the case of GCAACGCGAAAGCTTGGC ((.(.((....)).).)), in series [1], the folding enthalpy was -11.5 kcal/mol. Besides, the Tm in series [2] amounted to 38.5 °C.
With GATCTACCGCTAGATC ((((((....)))))), the folding enthalpy in series [1] is -29.4 kcal/mol. Further, the Tm in series [2] was 40 °C.
For GATCTCCTGGGAGATC ((((((....)))))), in that order: -43.3 kcal/mol and 56.5 °C.
As for GTCTACGAAAGTAGTGAC ((((((....)))..))), the folding enthalpy in series [1] is -14.3 kcal/mol. In series [2], the Tm worked out at 33.4 °C.
On the same counts, the results for GATCTACCTTTAGATC ((((((....)))))) are -30.4 kcal/mol and 38.3 °C.
Take GATCGTCTGCACGATC ((((((....)))))): in series [1], the folding enthalpy was -38.3 kcal/mol. Further, in series [2], the Tm came out at 55.3 °C.
Turning to ATAGGGAAACCTAT (((((....))))), the folding enthalpy in series [1] was -11.2 kcal/mol. The Tm in series [2] was found to be 32.4 °C.
For GCCCCGCGAAAGCGTTGC ((..(((....)))..)), in that order: -9.75 kcal/mol and 33.5 °C.
For GACACCGAAAGGTGTGTC ((((((....)))..))), in that order: -11.3 kcal/mol and 61.6 °C.
